GSIS activator: GLuc luminescence reporter in INS-1E cells, primary screen for activators of glucose-dependent secretion of insulin; INS-1E GLuc reporter insulin secretion, 2-3 h; activation, % at 16.6 µM; hit rate 0.61% among 370,000;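 active means lowest replicate activation of at least 40%, so every replicate reaches that level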;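 further: 0% = median of neutral control wells and 100% = median of IBMX positive control wells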
CDK5 inh: CDK5/p35 (human) kinase inhibition; hit rate 0.01% among 330,000; Q00535+Q15078; inhibition, % at 10 µM; Recombinant CDK5/p35, ADP-Glo luminescence, 60 min;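 active means highest replicate inhibition of at least 50% and at least 75% of replicates reaching 50%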;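 further: plate controls were DMSO neutral control for no effect and GW8510 at 10 µM for full effect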
HIV Env fusion: blocks HIV Env-driven cell-cell fusion | HeLa-JRFL Env/CEM21 cell fusion, luciferase | inhibition, % at 12.3 µM | hit rate 1.1% among 360,000;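 active means mean replicate inhibition score of at least 50 and every replicate individually at or above 50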;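 further: 0% = plate neutral controls and 100% = maraviroc near 300 nM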
GSK3A inh: blocks human GSK-3 alpha kinase; P49840; ADP-Glo luminescence, 60 min; AID 2650; hit rate 0.1% among 320,000; inhibition, % at 10 µM;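 active means more than half of replicates show inhibition above 20%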;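 further: GST-tagged GSK-3 alpha with peptide substrate and 25 µM ATP; 0% = DMSO neutral wells and 100% = GW8510 positive control wells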
GSK3B inh: blocks human GSK3beta kinase activity; P49841; GST-GSK3beta kinase, ADP-Glo luminescence, 60 min; stronger effect = lower value; activity score (negative = inhibition), % at 10 µM; hit rate 0.038% among 300,000;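 active means more than half of replicate wells score below -50%, meaning over 50% inhibition versus plate controls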;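 further: 0% = median DMSO wells and -100% = median GW8510 positive control wells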
Target sequence (P49841 whole entry, looked up): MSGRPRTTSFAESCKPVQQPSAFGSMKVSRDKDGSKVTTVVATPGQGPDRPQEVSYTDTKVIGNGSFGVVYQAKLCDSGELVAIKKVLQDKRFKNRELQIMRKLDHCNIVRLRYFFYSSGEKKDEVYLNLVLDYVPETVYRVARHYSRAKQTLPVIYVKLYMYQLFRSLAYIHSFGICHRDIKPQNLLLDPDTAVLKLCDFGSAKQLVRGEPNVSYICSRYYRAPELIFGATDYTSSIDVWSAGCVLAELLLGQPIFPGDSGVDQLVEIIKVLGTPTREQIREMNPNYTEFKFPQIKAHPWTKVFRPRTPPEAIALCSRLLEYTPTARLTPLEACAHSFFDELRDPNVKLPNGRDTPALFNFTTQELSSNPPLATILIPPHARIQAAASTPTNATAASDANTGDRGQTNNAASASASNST
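Assay system: GST-tagged human GSK3beta kinase, cell-free; Input: 1.6 ng GSK3beta; Medium: Tris/MgCl2 kinase buffer; Timing: 60 min enzyme reaction, room temperature; Signal: ADP-Glo luminescence quantifying ADP generated by kinase; Evaluation: score relative to plate controls; Benchmarks: DMSO neutral wells and GW8510 at 20 µM as positive.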
STK33 kinase inh: human STK33 kinase inhibition | Q9BYT3 | purified STK33, MBP phosphorylation, ADP-Glo luminescence | inhibition, % at 10 µM | hit rate 0.073% among 320,000 | AID 2661;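 active means inhibition at or above 25%, using the most active replicate where run in duplicate; inactive means inhibition below 25%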
The depositor's hits bear a star; . = not tested or not shown; ! = not confirmed by another sample; [ ] = remark or other dose. An excerpt weighted towards active compounds, which were near 1.4% of everything screened.

SMILES	GSIS activator	CDK5 inh	HIV Env fusion	GSK3A inh	GSK3B inh	STK33 kinase inh
COc1ccccc1CC(=O)N1CCN(c2cccc(C(F)(F)F)c2)CC1	.	3.0	66.0*	-0.8	-4.7	-2.6
CCCCn1nc(NC(=O)CC(C)C)c2cc3cc(OC)ccc3nc21	.	-0.1	-18.8	-1.6	0.4	-2.6
O=C(COC(=O)c1cc(S(=O)(=O)N2CCOCC2)ccc1O)NCc1ccc2c(c1)OCO2	6.9	-7.7	81.7*	.	.	.
COc1ccc(NC(=O)Nc2ccc3c(c2)CC(=O)N([C@@H](C)CO)C[C@@H](C)[C@H](CN(C)S(=O)(=O)c2cn(C)cn2)O3)cc1	-2.4	.	-6.3[16.7 µM]	.	.	.
C[C@H](CO)N1C[C@H](C)[C@H](CN(C)S(=O)(=O)c2cccs2)Oc2ccc(NC(=O)Nc3ccc(C(F)(F)F)cc3)cc2CC1=O	-34.1	.	60.8*[16.7 µM]	.	.	.
CO[C@@H](CN(C)C(=O)c1ccccc1F)[C@H](C)CN([C@H](C)CO)S(=O)(=O)c1ccc(C)cc1	2.9	.	.	.	.	.
Cc1ccc(C(=O)O/N=C(\N)c2ccccn2)c(Cl)c1	-14.4	33.9	85.1*	34.1	-31.3	28.9*
COc1ccc(CC(=O)OCC(=O)N2CCCc3ccccc32)cc1OC	110.8*	1.0	-2.5	2.0	2.2	-1.0
Cc1cc(C)c2nc(N(CCCN(C)C)C(=O)c3ccc(S(=O)(=O)N4CCCCCC4)cc3)sc2c1	-45.6	0.7	-8.1	-1.4	1.4	-0.7
C=C1CCN([C@H](C(=O)OCc2ccc(C)cc2)C(C)C)S(=O)(=O)c2ccccc21	-13.5	1.0	79.9*	-0.5	.	0.3
CCCCCCc1cc2cc(-c3nnc(-c4ccccc4OC)o3)c(=O)oc2cc1O	.	-2.4	87.5*	-1.1	1.6	-0.6
Cc1ccc(NC(=O)Cn2c(=O)n(Cc3ccco3)c(=O)c3ccccc32)c(C)c1	.	1.7	-45.7	6.6	-5.8	3.7
C=CC[C@@H](CC(=O)N(CCO)Cc1ccccc1)C(=O)NC[C@@H](OC(=O)[C@@H](CC=C)Cc1ccc(F)cc1)c1ccccc1	-35.7	-1.1	25.8	0.4	.	0.0
CCN(C[C@H]1N[C@@](Cc2ccccc2)(C(=O)OC)[C@H]2C(=O)N(Cc3ccccc3)C(=O)[C@@H]12)C(=O)c1ccc(F)cc1	-13.0	7.2	-115.2	.	.	.
CCN(C[C@H]1N[C@@](C)(C(=O)OC)[C@H]2C(=O)N(Cc3ccccc3)C(=O)[C@@H]12)S(=O)(=O)c1ccc(C)cc1	-13.4	-1.4	69.2*	.	.	.
CN1[C@@H]2Cn3c(ccc(-c4ccccc4)c3=O)[C@H]1[C@@H](C(=O)NCCCN1CCOCC1)[C@@H]2CO	-0.2	.	.	.	.	.
CCN1[C@@H]2Cn3c(ccc(C4=CCCC4)c3=O)[C@H]1[C@@H](C(=O)N[C@H](C)c1ccccc1)[C@@H]2CO	2.1	.	.	.	.	.
Cc1ccc(S(=O)(=O)N2CCOCC2)cc1C(=O)OCC(=O)NCc1ccc2c(c1)OCO2	-1.2	-0.1	-5.0	0.0	.	0.3
CCOc1ccc(CCNS(=O)(=O)c2cn(C)cn2)cc1OCC	60.0*	-4.3	-16.3	-2.0	-8.1	5.6
Cc1ccccc1-c1nc(CN2CCC(C(=O)NCCC3=CCCCC3)CC2)c(C)o1	.	1.1	72.6*	.	0.6	0.6
C[C@H](CO)N1C[C@H](C)[C@H](CN(C)C(=O)Nc2ccc(F)cc2)OCc2ccccc2-c2c(n(C)c3ccccc23)C1=O	-11.1	.	90.4*![16.7 µM]	.	.	.
CC(C)CCN1CC(O)=C(c2nc(-c3ccc(Cl)cc3)cs2)C1=N	78.3*	-0.4	.	1.1	0.3	-4.0
O=CN1CCN(C(C(=O)NC2CCCCC2)c2ccc(Cl)cc2)CC1 (configuration not stated)	-2.8	-0.5	10.4	0.7	-1.8	0.4
C[C@]1(C(=O)NCCCNc2ncc(C(F)(F)F)cc2Cl)C=C[C@@H](Cc2ccccc2)N1C(=O)c1ccccc1	.	0.4	.	-2.8	0.0	-0.6
Cc1ccc(OCCN2CCN(c3ncnc4sc(C)c(C)c34)CC2)cc1	.	-1.7	85.3*	4.9	1.6	1.4
SMILES	GSIS activator	CDK5 inh	HIV Env fusion	GSK3A inh	GSK3B inh	STK33 kinase inh
CC(C)COc1ccc(Br)cc1CNC(C)(C)C	50.6*	1.6	13.9	2.1	-2.6	-1.2
O=C(NCc1ccco1)c1ccc(Cn2c(=O)c3ccccc3n(Cc3cccc(Cl)c3)c2=O)cc1	.	-0.5	89.1*	0.2	2.0	0.4
Cc1ccccc1-c1ccc2c(c1)O[C@@H](CN(C)C(=O)Nc1ccc(C(F)(F)F)cc1)[C@@H](C)CN([C@H](C)CO)S2(=O)=O	-12.0	.	-24.8[16.7 µM]	.	.	.
COc1ccc(CC(=O)OCC(=O)Nc2cccc(C(C)=O)c2)cc1OC	59.2*	-0.4	.	.	.	.
COc1ccc(NC(=O)CCCOc2ccc(Cl)c(C)c2)cc1S(=O)(=O)N1CCOCC1	-45.2	3.8	58.9*	-3.3	.	-0.4
CCOC(=O)c1nc2nc(-c3cccs3)cc(C(F)(F)F)n2n1	63.4*	-1.0	-7.5	-2.0	6.9	0.0
O=S(=O)(NCCOc1ccccc1Cl)c1ccc2oc3ccccc3c2c1	.	1.8	-128.5	-1.7	0.0	-2.4
CCN(C[C@H]1N[C@@](CC)(C(=O)OC)[C@H]2C(=O)N(Cc3ccccc3)C(=O)[C@@H]12)C(=O)Nc1ccc(OC)cc1	0.9	0.2	87.1*	-2.4	.	-2.5
CC(C)C[C@H]1CN([C@@H](Cc2ccc(O)cc2)CN2CCC[C@H]2CN2C(=O)C(=O)NC[C@@H]2Cc2ccc(O)cc2)C(=O)C(=O)N1CCc1ccccc1	43.7*	.	60.0*	.	.	.
CCCC#Cc1ccc2c(c1)O[C@H](CN(C)Cc1ccc3c(c1)OCO3)[C@@H](C)CN([C@H](C)CO)S2(=O)=O	-23.8	.	17.6[16.7 µM]	.	.	.
Cc1ccc(-c2noc(CSc3nnc(-c4ccncc4)n3-c3ccc(C)cc3)n2)cc1	-25.1	-1.1	47.8	-0.8	-4.0	-2.2
COc1ccc(C(C(=O)NC2CCCC2)n2c(CSCCOc3ccccc3)nc3ccccc32)cc1 (configuration not stated)	-19.7	.	77.7*	.	.	.
CCOc1ccc(CCNC(=O)CSc2cc(=O)n(C)c3ccccc23)cc1OCC	56.6*	.	9.6	-2.4	-0.7	-0.6
COc1ccc2c3c(n(C)c2c1)[C@@H](CO)N(C(=O)c1ccc(F)cc1)CC31CCN(C(=O)c2ccc(F)cc2)CC1	-12.9	.	4.0[16.7 µM]	.	.	.
CCOC(=O)c1c(C)[nH]c(C(=O)COC(=O)/C=C/c2ccc3c(c2)OCO3)c1C	59.4*	3.2	-68.9	-0.9	0.6	-3.3
O=C(C[C@H]1C=C[C@H](NC(=O)CC2CC2)[C@H](CO)O1)NCc1ccc(-c2ccccc2)cc1	17.4	.	18.3[16.7 µM]	.	.	.
COc1ccc(S(=O)(=O)Nc2cccc3c2O[C@H](CN(C)Cc2ccccc2)[C@H](C)CN([C@@H](C)CO)C3=O)cc1	-1.6	.	2.0[16.7 µM]	.	.	.
CCCN(C)C[C@H]1Oc2ncc(-c3cccc(C(=O)N(C)C)c3)cc2C(=O)N([C@@H](C)CO)C[C@H]1C	3.6	.	13.3[16.7 µM]	.	.	.
CC(C)c1ccc2c(c1)[C@H]1OCC[C@H]1[C@@H](c1cccs1)N2	-18.0	-2.5	58.8*	-3.8	0.9	-0.3
COc1ccc(C(C#N)=Cc2ccc(OC)c(OC)c2)cc1	80.3*	.	-29.1	.	.	.
Cc1cc(NC(=O)/C=C/c2ccc(Br)cc2)no1	-1.2	-0.2	14.6	-1.0	-3.3	-0.7

Assay outcomes as filed in PubChem.
